SMILES strings stand for the structures.

Data on one compound can be found in ChEMBL document CHEMBL1139138, “Pyrrolidine-constrained phenethylamines: The design of potent, selective, and pharmacologically efficacious dipeptidyl peptidase IV (DPP4) inhibitors from a lead-like screening hit” (Bioorg Med Chem Lett, 2007).

The test system of data set [1] is Rattus norvegicus. Briefly: Reduction of glucose level in ZDF rat at 3 mg/kg, po […]. The data set is classed as functional. Details: scale not given: the % may be the effect or the level left. The method in brief:
(§1)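 Female Zucker diabetic fatty rats, 10 weeks old, fasted overnight (n = 10/group). They were dosed orally with vehicle or inhibitor at 0.3, 1 or 3 mg/kg at t = −240 min and allowed to feed at t = 0. Blood glucose lowering was measured relative to vehicle.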

A further data set addresses T1, Prolyl endopeptidase (Homo sapiens, UniProt P48147).
T1 sequence (P48147 whole entry): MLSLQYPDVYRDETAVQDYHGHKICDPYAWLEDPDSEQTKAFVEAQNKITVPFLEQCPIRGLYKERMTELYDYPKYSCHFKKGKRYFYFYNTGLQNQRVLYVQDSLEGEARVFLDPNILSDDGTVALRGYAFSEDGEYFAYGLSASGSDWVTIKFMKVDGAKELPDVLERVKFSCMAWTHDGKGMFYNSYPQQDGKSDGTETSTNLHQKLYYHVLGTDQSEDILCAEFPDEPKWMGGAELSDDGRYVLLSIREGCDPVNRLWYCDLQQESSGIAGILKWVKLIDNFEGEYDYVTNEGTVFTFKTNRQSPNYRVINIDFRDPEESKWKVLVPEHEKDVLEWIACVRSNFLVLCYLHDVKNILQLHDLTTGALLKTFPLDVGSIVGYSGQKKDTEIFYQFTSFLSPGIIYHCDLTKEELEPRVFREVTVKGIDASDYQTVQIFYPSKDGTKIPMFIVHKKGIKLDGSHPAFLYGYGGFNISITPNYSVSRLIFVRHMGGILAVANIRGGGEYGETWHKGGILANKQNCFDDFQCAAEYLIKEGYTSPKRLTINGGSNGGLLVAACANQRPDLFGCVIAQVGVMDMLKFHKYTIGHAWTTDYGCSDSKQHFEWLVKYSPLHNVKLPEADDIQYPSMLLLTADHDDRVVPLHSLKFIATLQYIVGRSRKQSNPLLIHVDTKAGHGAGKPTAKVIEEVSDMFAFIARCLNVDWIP
Briefly: Inhibition of human POP.

A short description of data set [2]: Oral bioavailability in Sprague-Dawley rat at 5 mg/kg, po. The format is ADME, organism-based. The following applies: in vivo. In outline: (§2)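 Pharmacokinetics in rat dosed at 5 mg/kg and in dog and monkey dosed at 2.5 mg/kg. Cmax, t1/2 (terminal) and AUC were taken from oral dosing. F is oral bioavailability. Vss is volume of distribution at steady state.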

Data set [3] in a line: Half life in human liver microsome. The format is ADME. The settings on record: liver microsomes. In outline:
(§3)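 Stability on incubation with rat or human liver microsomes, expressed as half-life.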
(In general: Liver microsomes are a subcellular fraction often used to study metabolism.)

Data set [4] in a line: Cmax in Sprague-Dawley rat at 5 mg/kg, po. The format is ADME, organism-based. Also noted: dose 5 mg/kg, route oral. The following applies: in vivo. In outline:
as §2

The next data set has as its target Cytochrome P450 3A4 (Homo sapiens, UniProt P08684). Put plainly: Inhibition of CYP3A4. The data set is classed as ADME.
The nature of data set [5]: Plasma concentration in ZDF rat at 1 mg/kg after 240 mins. The format is ADME, organism-based. Also noted: dose 1 mg/kg. In outline: (§4)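 Female ZDF rats, 10 weeks old, fasted overnight and dosed orally at 1 mg/kg four hours before feeding (t = 0). Plasma drug concentration and the matching plasma DPP4 inhibition were determined at t = 0 and t = 240 min.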
The nature of data set [6]: Cmax in dog at 2.5 mg/kg, po. Details: dose 2.5 mg/kg, route oral. The settings on record: in vivo. The data set is classed as ADME, organism-based, Canis lupus familiaris. In outline: as §2
A further data set deals with T2, Prolyl endopeptidase FAP (Homo sapiens, UniProt Q12884).
T2 sequence (Q12884 whole entry): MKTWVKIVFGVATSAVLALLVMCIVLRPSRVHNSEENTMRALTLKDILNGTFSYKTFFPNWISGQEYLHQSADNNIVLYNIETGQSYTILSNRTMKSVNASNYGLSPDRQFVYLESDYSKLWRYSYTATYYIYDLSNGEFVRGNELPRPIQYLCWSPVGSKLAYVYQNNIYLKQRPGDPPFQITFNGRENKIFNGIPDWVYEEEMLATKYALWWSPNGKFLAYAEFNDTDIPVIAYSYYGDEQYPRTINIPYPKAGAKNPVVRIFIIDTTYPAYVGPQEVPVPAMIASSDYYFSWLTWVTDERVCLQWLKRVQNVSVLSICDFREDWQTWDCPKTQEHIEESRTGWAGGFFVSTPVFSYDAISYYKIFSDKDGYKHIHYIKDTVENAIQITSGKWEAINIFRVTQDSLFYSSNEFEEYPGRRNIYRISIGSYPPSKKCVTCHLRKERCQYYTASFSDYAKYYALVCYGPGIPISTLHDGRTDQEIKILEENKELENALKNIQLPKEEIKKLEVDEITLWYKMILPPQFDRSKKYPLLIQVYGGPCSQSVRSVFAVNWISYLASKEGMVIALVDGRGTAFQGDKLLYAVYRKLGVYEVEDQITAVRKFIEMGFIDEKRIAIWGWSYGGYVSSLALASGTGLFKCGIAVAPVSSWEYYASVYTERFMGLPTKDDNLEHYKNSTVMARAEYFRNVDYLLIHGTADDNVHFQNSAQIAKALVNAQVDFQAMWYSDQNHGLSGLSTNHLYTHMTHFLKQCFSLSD
Put plainly: Inhibition of human FAPalpha.

Data set [7] in a line: Half life in rat liver microsome. The following applies: liver microsomes. The format is ADME. In outline:
as §3

Another data set deals with Cytochrome P450 2D6 (Homo sapiens, UniProt P10635). Briefly: Inhibition of CYP2D6. The format is ADME.
Cytochrome P450 2D6, sequence (P10635 whole entry): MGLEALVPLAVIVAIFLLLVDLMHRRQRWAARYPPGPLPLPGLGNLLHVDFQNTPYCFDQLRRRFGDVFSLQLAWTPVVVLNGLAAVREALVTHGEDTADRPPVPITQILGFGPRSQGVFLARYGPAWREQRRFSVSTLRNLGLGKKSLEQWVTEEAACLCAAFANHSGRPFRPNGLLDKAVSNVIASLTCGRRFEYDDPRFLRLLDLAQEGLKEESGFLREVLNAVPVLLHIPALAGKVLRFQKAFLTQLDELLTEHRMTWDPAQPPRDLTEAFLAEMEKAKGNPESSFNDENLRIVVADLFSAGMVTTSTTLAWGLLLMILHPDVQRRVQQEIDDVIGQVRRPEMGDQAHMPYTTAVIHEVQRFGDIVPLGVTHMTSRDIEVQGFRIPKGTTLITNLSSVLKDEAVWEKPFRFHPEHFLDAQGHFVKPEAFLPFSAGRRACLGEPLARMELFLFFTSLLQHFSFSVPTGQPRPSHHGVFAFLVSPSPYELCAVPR
For a further data set, the target named is Cytochrome P450 2C9 (Homo sapiens, UniProt P11712). Put plainly: Inhibition of CYP2C9. The format is ADME.
Cytochrome P450 2C9, sequence (P11712 whole entry): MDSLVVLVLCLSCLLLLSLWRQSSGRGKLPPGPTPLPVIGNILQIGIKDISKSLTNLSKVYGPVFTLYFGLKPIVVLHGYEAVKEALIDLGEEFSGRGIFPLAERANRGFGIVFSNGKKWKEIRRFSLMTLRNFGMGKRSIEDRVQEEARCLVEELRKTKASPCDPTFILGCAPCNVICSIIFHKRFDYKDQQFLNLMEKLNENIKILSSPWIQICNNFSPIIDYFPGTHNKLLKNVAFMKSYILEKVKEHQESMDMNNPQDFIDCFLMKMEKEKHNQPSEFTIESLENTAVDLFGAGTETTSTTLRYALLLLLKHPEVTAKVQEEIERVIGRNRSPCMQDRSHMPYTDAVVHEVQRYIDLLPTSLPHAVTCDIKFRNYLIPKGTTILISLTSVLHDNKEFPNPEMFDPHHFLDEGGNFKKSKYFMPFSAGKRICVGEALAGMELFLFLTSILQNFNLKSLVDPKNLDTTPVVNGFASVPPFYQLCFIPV
For the next data set, the system named is Canis familiaris. Put plainly: AUC in dog at 2.5 mg/kg, po. Details: dose 2.5 mg/kg, route oral. The format is ADME, organism-based, Canis lupus familiaris, Plasma. The settings on record: in vivo. In outline: as §2
Data set [8] can be described thus: Plasma clearance in dog at 2.5 mg/kg, po. The format is ADME, organism-based, Canis lupus familiaris. Also noted: dose 2.5 mg/kg, route oral. The method in brief:
as §2

Data set [9] deals with Rattus norvegicus. Briefly: Volume of distribution at steady state in Sprague-Dawley rat at 5 mg/kg, po. Also noted: dose 5 mg/kg, route oral. The settings on record: in vivo. The format is ADME, organism-based. The method in brief:
as §2

A short description of data set [10]: Oral bioavailability in dog at 2.5 mg/kg, po. The following applies: in vivo. The data set is classed as ADME, organism-based, Canis lupus familiaris. The method in brief: as §2
Data set [11] in a line: Half life in Sprague-Dawley rat at 5 mg/kg, po. The following applies: in vivo. The data set is classed as ADME, organism-based. Details: dose 5 mg/kg, route oral. The method in brief:
as §2

Data set [12] deals with Rattus norvegicus. Put plainly: AUC in Sprague-Dawley rat at 5 mg/kg, po. The settings on record: in vivo. The format is ADME, organism-based, Plasma. Details: dose 5 mg/kg, route oral. The method in brief: as §2
Data set [13] can be described thus: Plasma clearance in Sprague-Dawley rat at 5 mg/kg, po. Details: dose 5 mg/kg, route oral. The format is ADME, organism-based. The method in brief:
as §2

The subject of data set [14] is Rattus norvegicus. Briefly: Reduction of glucose level in ZDF rat at 1 mg/kg, po […]. The format is functional. Also noted: scale not given: the % may be the effect or the level left. In outline: as §1
The subject of data set [15] is Rattus norvegicus. Put plainly: Inhibition of DPP4 in ZDF rat at 1 mg/kg after 240 mins. The data set is classed as functional. The following applies: 4 h. The method in brief:
as §4

The subject of data set [16] is Rattus norvegicus. Put plainly: Reduction of glucose level in ZDF rat at 0.3 mg/kg, po by […]. The data set is classed as functional. Also noted: scale not given: the % may be the effect or the level left. The method in brief: as §1
Data set [17] is described as follows: Half life in dog at 2.5 mg/kg, po. The following applies: in vivo. The format is ADME, organism-based, Canis lupus familiaris. Details: dose 2.5 mg/kg, route oral. The method in brief: as §2

Cytochrome P450 3A4, sequence (P08684 whole entry): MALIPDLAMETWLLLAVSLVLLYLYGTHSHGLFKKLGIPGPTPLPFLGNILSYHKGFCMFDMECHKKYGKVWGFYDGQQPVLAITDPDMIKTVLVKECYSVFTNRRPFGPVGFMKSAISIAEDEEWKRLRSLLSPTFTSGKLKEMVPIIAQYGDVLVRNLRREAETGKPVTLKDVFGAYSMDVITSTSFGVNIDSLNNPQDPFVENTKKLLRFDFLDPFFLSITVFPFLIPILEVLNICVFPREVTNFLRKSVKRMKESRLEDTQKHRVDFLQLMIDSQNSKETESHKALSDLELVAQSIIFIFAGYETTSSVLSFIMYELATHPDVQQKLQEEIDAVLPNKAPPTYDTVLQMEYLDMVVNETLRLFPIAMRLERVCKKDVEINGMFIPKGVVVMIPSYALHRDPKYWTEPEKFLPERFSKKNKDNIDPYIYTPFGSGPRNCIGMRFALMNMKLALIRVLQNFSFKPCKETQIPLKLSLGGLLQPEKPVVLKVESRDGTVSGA

One may read the Ki as a dissociation constant, usually derived from enzyme kinetics or from competition with a known ligand. Broadly, the bioavailability is the share of a dose that reaches the circulation, judged against a reference dose that is usually intravenous. Usually half-life stands for the time needed for the level to fall by half in the phase considered. Broadly, the Cmax is the highest concentration seen after dosing. One may read the IC50 as the concentration that inhibits the measured activity by half. Broadly, the AUC is concentration integrated over time. The term CL/F denotes the apparent clearance, not corrected for the fraction that reaches the circulation. In general, inhibition in vivo refers to the relative decrease from the control value, in per cent. On to `CS(=O)(=O)c1cccc(-c2ncnc(N3CC(N)C(c4cc(F)c(F)cc4F)C3)n2)c1` (stereo not drawn), for which the Activity in the data set on Rattus norvegicus [1] is -37%; in the data set on Rattus norvegicus [14], -39%; with Rattus norvegicus [16], -32%. Further, the Ki at Prolyl endopeptidase and at Prolyl endopeptidase FAP was > 30 µM each time. Further, the bioavailability in data set [2] worked out at 74%; in data set [10], 100%. Further, the half-life in [3] is > 3 h; in [7], > 3 h; in [11] it was 5.5 h; in [17], 14.9 h. In addition, the Cmax in data set [4] came to 1.97 µg/mL; in [6] it was 0.691 µg/mL. In addition, the IC50 at Cytochrome P450 3A4, at Cytochrome P450 2D6 and at Cytochrome P450 2C9 was > 10 µM each time. For the same compound, the concentration at 4 h in data set [5] was found to be 0.373 µg/mL. Besides, the AUC in the data set with Canis familiaris is 12.2 µg·h/mL; in the data set with Rattus norvegicus [12] it was 24.4 µg·h/mL. In addition, the figures for the CL/F in data set [8] and in data set [13] were 0.21 L/h/kg and 0.15 L/h/kg, respectively. In the data set on Rattus norvegicus [9], this compound gave a Vdss of 1.15 L/kg. The inhibition in vivo at 1 mg/kg in the data set with Rattus norvegicus [15] is > 98%.
